Source: ChEMBL document CHEMBL1149384, “Identification of a novel spiropiperidine opioid receptor-like 1 antagonist class by a focused library approach featuring 3D-pharmacophore similarity” (J Med Chem, 2006)

Legend:
[1] = target: Kappa-type opioid receptor (Homo sapiens, UniProt P41145); experiment: Displacement of [3H]U-69593 from cloned human kappa opioid receptor expressed in CHO cells; assay type: cell-based
Summary of the method: (§1)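 Radioligand displacement using membrane fractions of CHO cells stably expressing cloned human receptors. IC50 reported as mean of three independent determinations, each in duplicate.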

[2] = target: Delta-type opioid receptor (Homo sapiens, UniProt P41143); experiment: Displacement of [3H]naltrindole from cloned human delta opioid receptor expressed in CHO cells; assay type: cell-based; summary of the method: as §1
Delta-type opioid receptor, sequence (P41143 whole entry): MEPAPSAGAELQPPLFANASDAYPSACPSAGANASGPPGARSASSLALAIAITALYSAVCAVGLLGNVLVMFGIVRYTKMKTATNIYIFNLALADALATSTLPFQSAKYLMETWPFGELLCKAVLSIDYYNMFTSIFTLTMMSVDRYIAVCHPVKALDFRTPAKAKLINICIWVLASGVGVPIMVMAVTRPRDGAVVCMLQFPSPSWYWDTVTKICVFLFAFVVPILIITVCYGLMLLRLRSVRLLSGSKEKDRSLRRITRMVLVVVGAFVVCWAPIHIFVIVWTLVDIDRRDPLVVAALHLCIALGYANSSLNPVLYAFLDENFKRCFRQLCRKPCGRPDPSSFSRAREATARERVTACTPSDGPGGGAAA

Nociceptin receptor [3] = target: T1, Nociceptin receptor (Homo sapiens, UniProt P41146); experiment: Agonist activity on nociceptin-induced maximal [35S]GTP-gamma-S binding to ORL1 expressed in CHO cells; assay type: functional, cell-based
T1 sequence (P41146 whole entry): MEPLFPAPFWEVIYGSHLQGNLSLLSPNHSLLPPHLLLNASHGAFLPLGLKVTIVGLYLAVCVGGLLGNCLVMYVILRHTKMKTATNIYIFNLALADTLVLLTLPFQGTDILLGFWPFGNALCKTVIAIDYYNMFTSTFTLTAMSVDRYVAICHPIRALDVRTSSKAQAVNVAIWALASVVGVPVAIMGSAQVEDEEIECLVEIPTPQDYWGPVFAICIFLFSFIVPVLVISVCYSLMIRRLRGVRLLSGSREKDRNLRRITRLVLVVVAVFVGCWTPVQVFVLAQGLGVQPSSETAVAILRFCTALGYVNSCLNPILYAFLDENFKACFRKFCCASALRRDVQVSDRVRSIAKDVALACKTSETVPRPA
Summary of the method: (§2)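 [35S]GTPγS binding in membrane fractions from CHO cells stably expressing human ORL1. Antagonism: IC50 against nociceptin-stimulated binding. Agonism: EC50 relative to maximal binding produced by nociceptin. Means of three independent determinations, each in duplicate.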

Nociceptin receptor [4] = target: T1, Nociceptin receptor; experiment: Displacement of [125I]Tyr-nociceptin from cloned human ORL1 expressed in CHO cells; assay type: cell-based; summary of the method: as §1
Mu-type opioid receptor = Mu-type opioid receptor (Homo sapiens, UniProt P35372); experiment: Displacement of [3H]diprenorphin from cloned human mu opioid receptor expressed in CHO cells; assay type: cell-based; summary of the method: as §1
Mu-type opioid receptor, sequence (P35372 whole entry): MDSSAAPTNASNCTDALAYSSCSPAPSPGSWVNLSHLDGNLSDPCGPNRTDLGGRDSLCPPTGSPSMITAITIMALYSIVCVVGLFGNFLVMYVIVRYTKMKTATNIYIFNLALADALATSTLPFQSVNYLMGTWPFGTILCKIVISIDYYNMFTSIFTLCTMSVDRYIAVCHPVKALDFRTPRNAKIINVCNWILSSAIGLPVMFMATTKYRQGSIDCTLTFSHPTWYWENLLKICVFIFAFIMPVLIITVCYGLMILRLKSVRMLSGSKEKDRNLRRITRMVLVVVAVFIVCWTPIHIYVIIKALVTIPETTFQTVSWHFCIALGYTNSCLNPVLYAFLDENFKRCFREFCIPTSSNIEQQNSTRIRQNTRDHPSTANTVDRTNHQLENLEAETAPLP

Nociceptin receptor [5] = target: T1, Nociceptin receptor; experiment: Antagonist activity on nociceptin-induced [35S]GTP-gamma-S binding to ORL1 expressed in CHO cells; assay type: functional, cell-based; summary of the method: as §2
Mus musculus = experiment: Antagonist activity as % reversal against the reduction in locomotor activity produced by an ORL1 agonist in CD1 mice at 10 mg/kg, sc; assay type: functional; parameters: scale not given: the % may be the effect or the level left; conditions: route subcutaneous
Summary of the method: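 Mice given test agent 10 mg/kg sc against an ORL1 agonist that reduces locomotor activity. Activity counted over 60 min. Value is % reversal of the agonist response, mean ± SEM, n = 7–8 per group.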

Rattus norvegicus = experiment: Brain level in rat after administration of 10 mg/kg, sc; assay type: ADME, organism-based; parameters: dose 10 mg/kg, route subcutaneous; conditions: in vivo
Summary of the method: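 Rats dosed 10 mg/kg sc. Plasma and brain collected 1 h after dosing and drug concentration measured, n = 3 per group. Plasma in nM, brain in nmol/g brain.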

[6] = Distribution coefficient (LogD) between octanol and buffer; assay type: physicochemical

Kappa-type opioid receptor, sequence (P41145 whole entry): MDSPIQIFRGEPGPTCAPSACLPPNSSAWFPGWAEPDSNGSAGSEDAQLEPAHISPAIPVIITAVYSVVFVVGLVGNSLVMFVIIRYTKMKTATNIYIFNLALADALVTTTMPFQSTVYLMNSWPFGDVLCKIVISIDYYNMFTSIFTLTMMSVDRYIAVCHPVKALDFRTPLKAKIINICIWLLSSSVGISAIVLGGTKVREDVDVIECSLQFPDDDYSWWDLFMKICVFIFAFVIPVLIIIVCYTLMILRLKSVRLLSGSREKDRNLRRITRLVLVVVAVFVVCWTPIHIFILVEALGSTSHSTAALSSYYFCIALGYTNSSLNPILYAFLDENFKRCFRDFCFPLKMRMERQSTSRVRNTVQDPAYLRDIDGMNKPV

Row | Compound | IC50 (Nociceptin receptor [4]) [nM] | also measured
1 | O=C(NCCCN1CCC2(CCc3ccccc32)CC1)[C@@H](O)Cc1ccccc1 | 12 | IC50 [1]: 6.9 µM; IC50 [2]: > 10 µM; EC50 (Nociceptin receptor [3]): > 10 µM; IC50 (Mu-type opioid receptor): > 10 µM; IC50 (Nociceptin receptor [5]): 7.5 nM
2 | O=C(Cc1ccccc1)C(=O)NCCCN1CCC2(CCc3ccccc32)CC1 | > 1000 | 
3 | O=C(NCCCN1CCC2(CCc3ccccc32)CC1)C(O)(c1ccccc1)C1CCCCC1 (configuration not stated) | > 1000 | 
4 | O=C(NCCCN1CCC2(CCc3ccccc32)CC1)[C@@H]1CCCN1C(=O)c1ccccc1 | > 1000 | 
5 | O=C(NCCCN1CCC2(CCc3ccccc32)CC1)c1ncccc1C(O)c1ccccc1 (configuration not stated) | > 1000 | 
6 | CC(NC(=O)c1ccccc1)C(=O)NCCCN1CCC2(CCc3ccccc32)CC1 (configuration not stated) | > 1000 | 
7 | O=C(NCCCN1CCC2(CCc3ccccc32)CC1)C1CC1c1ccccc1 (configuration not stated) | > 1000 | 
8 | O=C(CCc1ccccc1)NCCCN1CCC2(CCc3ccccc32)CC1 | 730 | 
9 | O=C(NCCCN1CCC2(CCc3ccccc32)CC1)c1ccccc1C(O)c1ccccc1 (configuration not stated) | 580 | 
10 | O=C(NCCCN1CCC2(CCc3ccccc32)CC1)c1ccccc1OCc1ccccc1 | 83 | IC50 [1]: 2.3 µM; IC50 [2]: > 10 µM; EC50 (Nociceptin receptor [3]): > 10 µM; IC50 (Mu-type opioid receptor): > 10 µM; IC50 (Nociceptin receptor [5]): 110 nM
11 | O=C(CSc1nc2ccccc2s1)NCCCN1CCC2(CCc3ccccc32)CC1 | 290 | 
12 | O=C(NCCCN1CCC2(CCc3ccccc32)CC1)C1CCCCC1C(=O)Nc1ccccc1 (configuration not stated) | > 1000 | 
13 | CC1=Cc2ccccc2C1C(=O)NCCCN1CCC2(CCc3ccccc32)CC1 (configuration not stated) | > 1000 | 
14 | O=C(NCCCN1CCC2(CC1)OCc1ccccc12)[C@H]1CCCN1Cc1ccccc1 | 0.27 | IC50 [1]: 2.5 µM; IC50 [2]: > 10 µM; Activity (Mus musculus): 88%; Activity (Rattus norvegicus): 4.37 nM/g; EC50 (Nociceptin receptor [3]): > 1 µM; IC50 (Mu-type opioid receptor): 6.7 µM; IC50 (Nociceptin receptor [5]): 0.15 nM
15 | O=C(NCCCN1CCC2(CCc3ccccc32)CC1)C1(c2ccccc2)CCCC1 | > 1000 | 
16 | O=C(CSc1ccccc1)NCCCN1CCC2(CCc3ccccc32)CC1 | 170 | 
17 | O=C(NCCCN1CCC2(CCc3ccccc32)CC1)C(Cc1ccccc1)c1ccccc1 (configuration not stated) | > 1000 | 
18 | O=C(CC1Cc2ccccc2C1)NCCCN1CCC2(CCc3ccccc32)CC1 | > 1000 | 
19 | O=C(Cc1cccc(Oc2ccccc2)c1)NCCCN1CCC2(CCc3ccccc32)CC1 | 340 | 
20 | O=C(NCCCN1CCC2(CCc3ccccc32)CC1)C(=O)c1cnn(-c2ccccc2)c1C(F)(F)F | > 1000 | 
21 | O=C(CCc1c[nH]c2ccccc12)NCCCN1CCC2(CCc3ccccc32)CC1 | 360 | 
22 | O=C(/C=C/c1c[nH]c2ccccc12)NCCCN1CCC2(CCc3ccccc32)CC1 | > 1000 | 
23 | CC(C)(Oc1ccc(Cl)cc1)C(=O)NCCCN1CCC2(CCc3ccccc32)CC1 | 870 | 

Row | Compound | IC50 (Nociceptin receptor [4]) [nM] | also measured
24 | O=C(NCCCN1CCC2(CCc3ccccc32)CC1)[C@H]1CCC(=O)N1Cc1ccccc1 | 50 | 
25 | O=C(NCCCN1CCC2(CCc3ccccc32)CC1)c1ccccc1Nc1ccccc1 | 230 | 
26 | O=C(NCCCN1CCC2(CCc3ccccc32)CC1)[C@H]1CCCN1Cc1ccccc1 | 0.22 | logD [6]: 2.7; IC50 [1]: 0.95 µM; IC50 [2]: > 10 µM; EC50 (Nociceptin receptor [3]): > 1 µM; IC50 (Mu-type opioid receptor): 4.3 µM; IC50 (Nociceptin receptor [5]): 0.12 nM
27 | O=C(NCCCN1CCC2(CCc3ccccc32)CC1)c1ncccc1-c1ccccc1 | > 1000 | 
28 | C[C@@H](O)[C@H](NC(=O)c1ccccc1)C(=O)NCCCN1CCC2(CCc3ccccc32)CC1 | > 1000 | 
29 | O=C(NCCCN1CCC2(CCc3ccccc32)CC1)c1ccccc1Cc1ccccc1 | 21 | 
30 | O=C(NCCCN1CCC2(CCc3ccccc32)CC1)c1ccc(-c2ccc(Cl)cc2)o1 | > 1000 | 
31 | Cc1ccc(C(=O)/C=C/C(=O)NCCCN2CCC3(CCc4ccccc43)CC2)cc1 | > 1000 | 
32 | O=C(NCCCN1CCC2(CCc3ccccc32)CC1)c1ncccc1Oc1ccccc1 | > 1000 | 
33 | O=C(NCCCN1CCC2(CCc3ccccc32)CC1)C1Cc2ccccc2C1 | > 1000 | 
34 | CC(Oc1ccc(Cl)cc1Cl)C(=O)NCCCN1CCC2(CCc3ccccc32)CC1 (configuration not stated) | > 1000 | 
35 | O=C(NCCCN1CCC2(CCc3ccccc32)CC1)c1ccccc1Oc1ccccc1 | 8.2 | IC50 [1]: 9.6 µM; IC50 [2]: > 10 µM; EC50 (Nociceptin receptor [3]): > 10 µM; IC50 (Mu-type opioid receptor): > 10 µM; IC50 (Nociceptin receptor [5]): 4 nM
36 | O=C(N[C@H]1CCCC[C@H]1C(=O)NCCCN1CCC2(CCc3ccccc32)CC1)c1ccccc1 | > 1000 | 
37 | O=C(NCCCN1CCC2(CCc3ccccc32)CC1)[C@H]1COC(=O)N1Cc1ccccc1 | 24 | 
38 | O=C(NCCCN1CCC2(CCc3ccccc32)CC1)C1CCN(c2ncccn2)CC1 | > 1000 | 
39 | O=C(NCCCN1CCC2(CCc3ccccc32)CC1)C1(c2ccccc2)CCCCC1 | 630 | 
40 | O=C(Cc1ccc2c(c1)OCO2)C(=O)NCCCN1CCC2(CCc3ccccc32)CC1 | > 1000 | 
41 | O=C(NCCCN1CCC2(CCc3ccccc32)CC1)C(=O)c1c[nH]c2ccccc12 | 330 | 
42 | O=C(NCCCN1CCC2(CCc3ccccc32)CC1)C1CCc2ccccc2C1 (configuration not stated) | > 1000 | 
43 | O=C(NCCCN1CCC2(CCc3ccccc32)CC1)c1cccc(Oc2ccccc2)c1 | > 1000 | 
44 | O=C(Cc1ccccc1)NCCCN1CCC2(CCc3ccccc32)CC1 | > 1000 | 
45 | CC(=O)N/C(=C\c1ccccc1)C(=O)NCCCN1CCC2(CCc3ccccc32)CC1 | > 1000 | 
46 | O=C(NCCCN1CCC2(CCc3ccccc32)CC1)C1Cc2ccccc21 (configuration not stated) | > 1000 | 

Row | Compound | IC50 (Nociceptin receptor [4]) [nM] | also measured
47 | COC(C(=O)NCCCN1CCC2(CCc3ccccc32)CC1)c1ccccc1 (configuration not stated) | > 1000 | 
48 | O=C(NCCCN1CCC2(CCc3ccccc32)CC1)c1cccc2c1Cc1ccccc1-2 | > 1000 | 
49 | O=C(NCCCN1CCC2(CCc3ccccc32)CC1)c1cc(=O)c2ccccc2o1 | > 1000 | 
50 | O=C(NCCCN1CCC2(CCc3ccccc32)CC1)[C@@H]1CCCN1Cc1ccccc1 | 47 | IC50 [1]: 7.9 µM; IC50 [2]: > 10 µM; EC50 (Nociceptin receptor [3]): > 10 µM; IC50 (Mu-type opioid receptor): > 10 µM; IC50 (Nociceptin receptor [5]): 42 nM
51 | O=C(Cc1ccc2ccccc2c1)NCCCN1CCC2(CCc3ccccc32)CC1 | > 1000 | 
52 | O=C1CC(C(=O)NCCCN2CCC3(CCc4ccccc43)CC2)c2ccccc21 (configuration not stated) | > 1000 | 
53 | O=C(Cc1cccc2ccccc12)NCCCN1CCC2(CCc3ccccc32)CC1 | > 1000 | 
54 | O=C(NCCCN1CCC2(CCc3ccccc32)CC1)[C@H](O)Cc1ccccc1 | > 1000 | 
55 | CN(CC(=O)NCCCN1CCC2(CCc3ccccc32)CC1)C(=O)c1ccccc1 | > 1000 | 
56 | O=C(NCCCN1CCC2(CCc3ccccc32)CC1)[C@H]1COCN1C(=O)OCc1ccccc1 | 131 | 
57 | COc1ccc2c(c1)CC(CC(=O)NCCCN1CCC3(CCc4ccccc43)CC1)C2=O (configuration not stated) | > 1000 | 
58 | O=C1N[C@@H](Cc2ccccc2)[C@@H](C(=O)NCCCN2CCC3(CCc4ccccc43)CC2)O1 | 30 | 
59 | Cc1onc(-c2ccccc2)c1C(=O)NCCCN1CCC2(CCc3ccccc32)CC1 | > 1000 | 
60 | CC(C)(C)OC(=O)NC1(C(=O)NCCCN2CCC3(CCc4ccccc43)CC2)CCCCC1 | > 1000 | 
61 | CC(C)(C)C(Cc1ccccc1)C(=O)NCCCN1CCC2(CCc3ccccc32)CC1 (configuration not stated) | > 1000 | 
62 | CC(Oc1ccccc1)C(=O)NCCCN1CCC2(CCc3ccccc32)CC1 (configuration not stated) | 900 | 
63 | O=C(N[C@H]1CCCC[C@@H]1C(=O)NCCCN1CCC2(CCc3ccccc32)CC1)c1ccccc1 | > 1000 | 
64 | O=C(NCCCN1CCC2(CCc3ccccc32)CC1)c1ccccc1-c1ccccc1 | 10 | logD [6]: 3.1; IC50 [1]: 3.7 µM; IC50 [2]: > 10 µM; EC50 (Nociceptin receptor [3]): > 10 µM; IC50 (Mu-type opioid receptor): > 10 µM; IC50 (Nociceptin receptor [5]): 8.3 nM
65 | O=C(/C=C/c1ccccc1)NCCCN1CCC2(CCc3ccccc32)CC1 | 540 | 
66 | O=C(CCCc1ccccc1)NCCCN1CCC2(CCc3ccccc32)CC1 | 350 | 
67 | O=C(NCCCN1CCC2(CCc3ccccc32)CC1)C1Cc2ccccc2N1c1ccccc1 (configuration not stated) | > 1000 | 
68 | COc1ccccc1/C=C\C(=O)NCCCN1CCC2(CCc3ccccc32)CC1 | > 1000 | 
